Activity calls are given as the source filed them. No cut-off for these calls is given here.
Columns and labels:
[1] = target: T1, Melanocyte-stimulating hormone receptor (Homo sapiens, UniProt Q01726); assay: Agonist activity at human MC1R expressed in low doxycyclin-treated HEK293 cell membranes assessed as increase in cAMP production after 45 mins by HTRF method; assay type: functional, cell-based
[2] = target: T1, Melanocyte-stimulating hormone receptor; assay: Displacement of [125I]-NDP-alpha-MSH from human MC1R LBD expressed in HEK293 cell membranes up to 1 uM incubated for 16 to 23 hrs in dark by scintillation proximity assay
Target sequence in this assay (Q01726 whole entry, looked up, the tested form may be a part): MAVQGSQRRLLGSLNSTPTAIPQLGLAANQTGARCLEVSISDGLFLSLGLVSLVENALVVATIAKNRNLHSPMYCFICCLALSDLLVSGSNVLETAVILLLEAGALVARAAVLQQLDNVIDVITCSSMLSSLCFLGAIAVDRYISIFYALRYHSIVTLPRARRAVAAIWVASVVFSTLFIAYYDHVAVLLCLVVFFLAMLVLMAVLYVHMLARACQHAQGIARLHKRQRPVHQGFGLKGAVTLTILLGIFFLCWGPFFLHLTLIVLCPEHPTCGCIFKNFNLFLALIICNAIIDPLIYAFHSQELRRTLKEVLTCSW

Melanocortin receptor 4 [3] = target: T2, Melanocortin receptor 4 (Homo sapiens, UniProt P32245); assay: Displacement of [125I]-NDP-alpha-MSH from human MC4R LBD expressed in HEK293 cell membranes up to 100 uM incubated for 16 to 23 hrs in dark by scintillation proximity assay
Melanocortin receptor 3 [4] = target: T3, Melanocortin receptor 3 (Homo sapiens, UniProt P41968); assay: Displacement of [125I]-NDP-alpha-MSH from human MC3R LBD expressed in HEK293 cell membranes incubated for 16 to 23 hrs in dark by scintillation proximity assay; set-up: concentration or dose not given beside the values; conditions: for inhibition: concentration not given here
Melanocortin receptor 4 [5] = target: T2, Melanocortin receptor 4; assay: Agonist activity at human MC4R expressed in low doxycyclin-treated HEK293 cell membranes assessed as increase in cAMP production up to 100 uM after 45 mins by HTRF method; assay type: functional, cell-based
In short: (§1)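 Stable T-REx-293 clones (Zeocin-selected, human receptor cDNA in pcDNA4/TO), receptor expression induced with 0.1 ng/mL doxycycline for 24 h. 1000 cells/well in HBSS with Ca2+/Mg2+, 20 mM HEPES pH 7.4, 0.1% BSA. Stimulation for 45 min at 37 °C with 1 mM IBMX. cAMP read by LANCE HTRF (665/615 nm).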

Melanocortin receptor 4 [6] = target: T2, Melanocortin receptor 4; assay: Agonist activity at human MC4R expressed in high doxycyclin-treated HEK293 cell membranes assessed as increase in cAMP production after 15 mins by HTRF method; assay type: functional, cell-based
In short: (§2)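 T-REx-293 cells stably expressing doxycycline-inducible human MC1R, MC3R or MC4R; expression induced 24 h with 0.1 ng/mL (low) or 10 ng/mL (high, MC4R only) doxycycline. 1000 cells/well in HBSS, 20 mM HEPES pH 7.4, 0.1% BSA, 1 mM IBMX; stimulated at 37 °C. Time-resolved FRET cAMP read-out normalized to NDP-α-MSH maximum.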

Melanocortin receptor 3 [7] = target: T3, Melanocortin receptor 3; assay: Agonist activity at human MC3R expressed in low doxycyclin-treated HEK293 cell membranes assessed as increase in cAMP production up to 100 uM after 45 mins by HTRF method; assay type: functional, cell-based; in short: as §1
[8] = Solubility of the compound in water at 1 mM; assay type: physicochemical; conditions: buffer, 1000 µM
Melanocortin receptor 5 = Melanocortin receptor 5 (Homo sapiens, UniProt P33032); assay: Displacement of [125I]-NDP-alpha-MSH from human MC5R LBD expressed in HEK293 cell membranes incubated for 16 to 23 hrs in dark by scintillation proximity assay; set-up: concentration or dose not given beside the values; conditions: for inhibition: concentration not given here
Melanocortin receptor 3 [9] = target: T3, Melanocortin receptor 3; assay: Agonist activity at human MC3R expressed in low doxycyclin-treated HEK293 cell membranes assessed as increase in cAMP production after 45 mins by HTRF method; assay type: functional, cell-based; set-up: concentration or dose not given beside the values; in short: as §2
Melanocortin receptor 4 [10] = target: T2, Melanocortin receptor 4; assay: Agonist activity at human MC4R expressed in low doxycyclin-treated HEK293 cell membranes assessed as increase in cAMP production after 45 mins by HTRF method; assay type: functional, cell-based; in short: as §2
[11] = target: T1, Melanocyte-stimulating hormone receptor; assay: Displacement of [125I]-NDP-alpha-MSH from human MC1R LBD expressed in HEK293 cell membranes incubated for 16 to 23 hrs in dark by scintillation proximity assay; set-up: concentration or dose not given beside the values; conditions: for inhibition: concentration not given here
Melanocortin receptor 4 [12] = target: T2, Melanocortin receptor 4; assay: Displacement of [125I]-NDP-alpha-MSH from human MC4R LBD expressed in HEK293 cell membranes incubated for 16 to 23 hrs in dark by scintillation proximity assay; set-up: concentration or dose not given beside the values; conditions: for inhibition: concentration not given here
Bos taurus = organism: Bos taurus; assay: Inhibition of bovine trypsin at 5 uM using Boc-QAR-pNA as substrate preincubated for 1 hr followed by substrate addition measured every 30 secs for 300 secs by […]
Melanocortin receptor 3 [13] = target: T3, Melanocortin receptor 3; assay: Displacement of [125I]-NDP-alpha-MSH from human MC3R LBD expressed in HEK293 cell membranes up to 100 uM incubated for 16 to 23 hrs in dark by scintillation proximity assay

Chain of Melanocortin receptor 5 (P33032 whole entry, the tested form may be a part): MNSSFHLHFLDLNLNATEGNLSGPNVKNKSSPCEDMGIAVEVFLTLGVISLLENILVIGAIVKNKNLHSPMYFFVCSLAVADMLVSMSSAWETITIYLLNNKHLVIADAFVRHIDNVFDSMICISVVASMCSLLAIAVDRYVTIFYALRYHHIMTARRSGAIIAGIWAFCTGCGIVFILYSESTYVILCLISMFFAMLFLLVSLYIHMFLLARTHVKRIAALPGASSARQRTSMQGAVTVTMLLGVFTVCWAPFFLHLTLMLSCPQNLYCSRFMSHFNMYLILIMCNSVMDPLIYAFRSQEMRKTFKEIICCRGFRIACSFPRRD
T3 sequence (P41968 whole entry, the tested form may be a part): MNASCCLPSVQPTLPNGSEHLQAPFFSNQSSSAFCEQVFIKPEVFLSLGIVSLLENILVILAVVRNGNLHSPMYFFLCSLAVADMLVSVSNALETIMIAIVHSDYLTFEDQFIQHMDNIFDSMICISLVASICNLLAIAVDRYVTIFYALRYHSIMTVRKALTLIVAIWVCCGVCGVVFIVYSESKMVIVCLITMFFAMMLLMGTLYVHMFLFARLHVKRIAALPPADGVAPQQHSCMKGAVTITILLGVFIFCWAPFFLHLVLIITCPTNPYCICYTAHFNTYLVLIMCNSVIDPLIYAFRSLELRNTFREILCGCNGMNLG
T2 sequence (P32245 whole entry, the tested form may be a part): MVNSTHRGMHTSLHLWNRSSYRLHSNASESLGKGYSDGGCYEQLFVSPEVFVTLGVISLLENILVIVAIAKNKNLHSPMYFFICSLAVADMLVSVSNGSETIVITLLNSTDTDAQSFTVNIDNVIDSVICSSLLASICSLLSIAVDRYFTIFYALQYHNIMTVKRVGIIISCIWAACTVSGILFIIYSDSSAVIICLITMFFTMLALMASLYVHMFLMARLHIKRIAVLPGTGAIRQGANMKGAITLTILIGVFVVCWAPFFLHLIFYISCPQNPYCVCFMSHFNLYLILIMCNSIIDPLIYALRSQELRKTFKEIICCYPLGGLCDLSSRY

| Activity [1] [%] | inhibition (Melanocortin receptor 3 [4]) [%] | Activity (Melanocortin receptor 4 [6]) [%] | solubility [8] | inhibition (Melanocortin receptor 5) [%] | Activity (Melanocortin receptor 3 [9]) [%] | inhibition [11] [%] | inhibition (Melanocortin receptor 4 [12]) [%] | Structure (SMILES) | Activity (Melanocortin receptor 4 [10]) [%] | further results |
| --- | --- | --- | --- | --- | --- | --- | --- | --- | --- | --- |
| 100 | 100 | 100 | Soluble | 100 | – | – | – | CC[C@H](C)[C@@H]1NC(=O)[C@@H]2CCCN2C(=O)[C@H](Cc2c[nH]c3ccccc23)NC(=O)[C@H](CCCNC(=N)N)NC(=O)[C@H](Cc2ccccc2)NC(=O)[C@H](Cc2cnc[nH]2)NC(=O)[C@H]([C@@H](C)O)NC(=O)[C@@H]2CSSC[C@H](NC1=O)C(=O)N[C@@H](Cc1ccccc1)C(=O)N1CCC[C@H]1C(=O)N[C@@H](CC(=O)O)C(=O)NCC(=O)N[C@@H](CCCNC(=N)N)C(=O)N2 | – | inhibition [2]: inactive; inhibition (Melanocortin receptor 4 [3]): inactive; Activity (Melanocortin receptor 4 [5]): inactive; Activity (Melanocortin receptor 3 [7]): inactive |
| 100 | – | 100 | Soluble | 100 | – | 100 | 100 | CC[C@H](C)[C@@H]1NC(=O)[C@@H]2CCCN2C(=O)[C@H](Cc2c[nH]c3ccccc23)N(C)C(=O)[C@H](CCCNC(=N)N)N(C)C(=O)[C@@H](Cc2ccccc2)NC(=O)[C@H](Cc2cnc[nH]2)N(C)C(=O)[C@H]([C@@H](C)O)NC(=O)[C@@H]2CSSC[C@H](NC1=O)C(=O)N[C@@H](Cc1ccccc1)C(=O)N1CCC[C@H]1C(=O)N[C@@H](CC(=O)O)C(=O)NCC(=O)N[C@@H](CCCNC(=N)N)C(=O)N2 | – | inhibition (Melanocortin receptor 3 [13]): inactive; Activity (Melanocortin receptor 4 [5]): inactive; Activity (Melanocortin receptor 3 [7]): inactive |
| 100 | 100 | 100 | Soluble | 100 | 100 | 100 | 100 | CC[C@H](C)[C@@H]1NC(=O)[C@@H]2CCCN2C(=O)[C@H](Cc2c[nH]c3ccccc23)NC(=O)[C@H](CCCNC(=N)N)NC(=O)[C@@H](Cc2ccccc2)NC(=O)[C@H](Cc2cnc[nH]2)NC(=O)[C@H]([C@@H](C)O)NC(=O)[C@@H]2CSSC[C@H](NC1=O)C(=O)N[C@@H](Cc1ccccc1)C(=O)N1CCC[C@H]1C(=O)N[C@@H](CC(=O)O)C(=O)NCC(=O)N[C@@H](CCCNC(=N)N)C(=O)N2 | 100 | – |
| 100 | 100 | 100 | Soluble | 100 | 100 | 100 | 100 | CC[C@H](C)[C@@H]1NC(=O)[C@@H]2CCCN2C(=O)[C@H](Cc2c[nH]c3ccccc23)N(C)C(=O)[C@H](CCCNC(=N)N)NC(=O)[C@@H](Cc2ccccc2)NC(=O)[C@H](Cc2cnc[nH]2)N(C)C(=O)[C@H]([C@@H](C)O)NC(=O)[C@@H]2CSSC[C@H](NC1=O)C(=O)N[C@@H](Cc1ccccc1)C(=O)N1CCC[C@H]1C(=O)N[C@@H](CC(=O)O)C(=O)NCC(=O)N[C@@H](CCCNC(=N)N)C(=O)N2 | – | Activity (Melanocortin receptor 4 [5]): inactive |
| 100 | 100 | 100 | Soluble | 100 | 100 | 100 | 100 | CC[C@H](C)[C@@H]1NC(=O)[C@@H]2CCCN2C(=O)[C@H](Cc2c[nH]c3ccccc23)NC(=O)[C@H](CCCNC(=N)N)NC(=O)[C@@H](Cc2ccccc2)NC(=O)[C@H](Cc2cnc[nH]2)N(C)C(=O)[C@H]([C@@H](C)O)NC(=O)[C@@H]2CSSC[C@H](NC1=O)C(=O)N[C@@H](Cc1ccccc1)C(=O)N1CCC[C@H]1C(=O)N[C@@H](CC(=O)O)C(=O)NCC(=O)N[C@@H](CCCNC(=N)N)C(=O)N2 | 100 | – |
| 100 | 100 | 100 | Soluble | 100 | 100 | 100 | 100 | CC[C@H](C)[C@@H]1NC(=O)[C@@H]2CCCN2C(=O)[C@H](Cc2c[nH]c3ccccc23)NC(=O)[C@H](CCCNC(=N)N)N(C)C(=O)[C@@H](Cc2ccccc2)NC(=O)[C@H](Cc2cnc[nH]2)NC(=O)[C@H]([C@@H](C)O)NC(=O)[C@@H]2CSSC[C@H](NC1=O)C(=O)N[C@@H](Cc1ccccc1)C(=O)N1CCC[C@H]1C(=O)N[C@@H](CC(=O)O)C(=O)NCC(=O)N[C@@H](CCCNC(=N)N)C(=O)N2 | 100 | – |
| 100 | 100 | 100 | Soluble | 100 | 100 | 100 | 100 | CC[C@H](C)[C@@H]1NC(=O)[C@@H]2CCCN2C(=O)[C@H](Cc2c[nH]c3ccccc23)N(C)C(=O)[C@H](CCCNC(=N)N)N(C)C(=O)[C@@H](Cc2ccccc2)NC(=O)[C@H](Cc2cnc[nH]2)NC(=O)[C@H]([C@@H](C)O)NC(=O)[C@@H]2CSSC[C@H](NC1=O)C(=O)N[C@@H](Cc1ccccc1)C(=O)N1CCC[C@H]1C(=O)N[C@@H](CC(=O)O)C(=O)NCC(=O)N[C@@H](CCCNC(=N)N)C(=O)N2 | 100 | – |

| Structure (SMILES) | Activity [1] [%] | inhibition (Melanocortin receptor 3 [4]) [%] | Activity (Melanocortin receptor 4 [6]) [%] | solubility [8] | inhibition (Melanocortin receptor 5) [%] | Activity (Melanocortin receptor 3 [9]) [%] | inhibition [11] [%] | inhibition (Melanocortin receptor 4 [12]) [%] | Activity (Melanocortin receptor 4 [10]) [%] | further results |
| --- | --- | --- | --- | --- | --- | --- | --- | --- | --- | --- |
| CC[C@H](C)[C@@H]1NC(=O)[C@@H]2CCCN2C(=O)[C@@H]2CCCN2C(=O)[C@H]([C@@H](C)CC)NC(=O)[C@H](CO)NC(=O)[C@H](C)NC(=O)[C@H]([C@H](C)O)NC(=O)[C@@H]2CSSC[C@H](NC1=O)C(=O)N[C@@H](Cc1cnc[nH]1)C(=O)N[C@H](Cc1ccccc1)C(=O)N(C)[C@@H](CCCNC(=N)N)C(=O)N(C)[C@@H](Cc1c[nH]c3ccccc13)C(=O)N[C@@H](CCCNC(=N)N)C(=O)N2 | 100 | 100 | 100 | – | 100 | 100 | 100 | 100 | 100 | inhibition (Bos taurus): Active |
| CC[C@H](C)[C@@H]1NC(=O)[C@@H]2CCCN2C(=O)[C@@H]2CCCN2C(=O)[C@H]([C@@H](C)CC)NC(=O)[C@H](CO)NC(=O)[C@H](C)NC(=O)[C@H]([C@H](C)O)NC(=O)[C@@H]2CSSC[C@H](NC1=O)C(=O)N[C@@H](Cc1cnc[nH]1)C(=O)N[C@H](Cc1ccccc1)C(=O)N[C@@H](CCCNC(=N)N)C(=O)N[C@@H](Cc1c[nH]c3ccccc13)C(=O)N[C@@H](CCCNC(=N)N)C(=O)N2 | 100 | 100 | 100 | – | 100 | 100 | 100 | 100 | 100 | inhibition (Bos taurus): Active |
| CC[C@H](C)[C@@H]1NC(=O)[C@@H]2CCCN2C(=O)[C@@H]2CCCN2C(=O)[C@H]([C@@H](C)CC)NC(=O)[C@H](CO)NC(=O)[C@H](C)NC(=O)[C@H]([C@H](C)O)NC(=O)[C@@H]2CSSC[C@H](NC1=O)C(=O)N[C@@H](Cc1cnc[nH]1)C(=O)N[C@H](Cc1ccccc1)C(=O)N(C)[C@@H](CCCNC(=N)N)C(=O)N[C@@H](Cc1c[nH]c3ccccc13)C(=O)N[C@@H](CCCNC(=N)N)C(=O)N2 | 100 | 100 | 100 | – | 100 | 100 | 100 | 100 | 100 | inhibition (Bos taurus): Active |
| CC[C@H](C)[C@@H]1NC(=O)[C@@H]2CCCN2C(=O)[C@@H]2CCCN2C(=O)[C@H]([C@@H](C)CC)NC(=O)[C@H](CO)NC(=O)[C@H](C)NC(=O)[C@H]([C@H](C)O)NC(=O)[C@@H]2CSSC[C@H](NC1=O)C(=O)N[C@@H](Cc1cnc[nH]1)C(=O)N[C@@H](Cc1ccccc1)C(=O)N[C@@H](CCCNC(=N)N)C(=O)N[C@@H](Cc1c[nH]c3ccccc13)C(=O)N[C@@H](CCCNC(=N)N)C(=O)N2 | 100 | 100 | 100 | Soluble | 100 | 100 | 100 | 100 | 100 | EC50 [1]: 0.0417 µM; EC50 (Melanocortin receptor 3 [9]): 2.14 µM; EC50 (Melanocortin receptor 4 [10]): > 100 µM; Ki (Melanocortin receptor 3 [4]): 23.4 µM; EC50 (Melanocortin receptor 4 [6]): 3.09 µM; Ki [11]: 0.363 µM; Ki (Melanocortin receptor 4 [12]): 25.1 µM; IC50 (Melanocortin receptor 5): 4.07 µM |
